Source: article PMC3561764 (Nature, 2007)
Values belong to the molecule of their own block, whether it stands above or below them. No end group written: not given here.

Tests used:
[1] = test system: EGFR kinase domain attached to lipid vesicles; assay: vesicle-based kinase assay; format: biochemical; conditions: wild type kinase 3.5 μM, substrate peptide 1 mM, Fig. 2c
Method in brief: (§1)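 Wild-type EGFR kinase domain assayed either free in solution at 14 μM, or tethered to lipid vesicles at 3.5 μM. Vesicle tethering raises the local kinase concentration and promotes asymmetric dimer formation. Substrate peptide was held at 1 mM in all runs. Activity is reported as initial velocity normalised by kinase concentration.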

[2] = test system: EGFR kinase domain; assay: crystal structures of EGFR kinase domain/Mig6 peptide complexes; format: binding; conditions: 25-residue epitope, residues 337–361
[3] = test system: EGFR kinase domain K799E mutant; assay: interaction with K799E mutant kinase domain; format: binding; conditions: Supplemental Figure 5
[4] = test system: EGFR; conditions: ref [3],[5],[12]; cited from earlier work
[5] = test system: EGFR; conditions: mouse skin; ref [8]; cited from earlier work
[6] = biological target: wild type EGFR kinase domain (Homo sapiens, UniProt P00533); assay: kinase assay in solution, wild type; format: biochemical; conditions: kinase 14 μM, substrate peptide 1 mM, Fig. 3b
Method in brief: as §1

[7] = biological target: EGFR kinase domain, wild type (UniProt P00533 696-1022); assay: fluorescence polarisation

inhibition of basal activity of wild type kinase domain in solution, in words [6]: does not show any inhibition
B2: Mig6^segment 1–2 (Y358A) (peptide, UniProt Q9UJM3 336-412, looked up, variant M346L Y358A)
chain: KSLPSYLNGVLPPTQSFAPDPKAVSSKALQRQNSEGSASKVPCILPIIENGKKVSSTHYYLLPERPPYLDKYEKFFR

binding result [7]: binds
B3: 30-residue fluorescein-labeled Mig6 peptide (residues 334–363) M346L (peptide, UniProt Q9UJM3 334-363, looked up)
peptide: SPKSLPSYLNGVLPPTQSFAPDPKYVSSKA
modifications: also: fluorescein label, position not given here

Second part, the molecule before the results:

Molecule: 25-residue peptide: 25-residue peptide (residues 340–364), which lacks 3 residues in the N-terminal portion of Mig6^segment 1
inhibition of the kinase domain attached to lipid vesicles, in words [1]: much less potent

Molecule: Mig6^segment 1: 25-residue epitope of Mig6 sufficient for binding to the EGFR kinase domain (residues 337–361)
binding to the EGFR kinase domain (crystal structures) [2]: sufficient for binding to the EGFR kinase domain | effect of K799E kinase mutation on interaction with Mig6^segment 1 [3]: does not affect the conformation of the kinase domain or its interaction

B1: Mitogen-induced gene 6 (protein, UniProt Q9UJM3 1-462, looked up)
chain: MSIAGVAAQEIRVPLKTGFLHNGRAMGNMRKTYWSSRSEFKNNFLNIDPITMAYSLNSSAQERLIPLGHASKSAPMNGHCFAENGPSQKSSLPPLLIPPSENLGPHEEDQVVCGFKKLTVNGVCASTPPLTPIKNSPSLFPCAPLCERGSRPLPPLPISEALSLDDTDCEVEFLTSSDTDFLLEDSTLSDFKYDVPGRRSFRGCGQINYAYFDTPAVSAADLSYVSDQNGGVPDPNPPPPQTHRRLRRSHSGPAGSFNKPAIRISNCCIHRASPNSDEDKPEVPPRVPIPPRPVKPDYRRWSAEVTSSTYSDEDRPPKVPPREPLSPSNSRTPSPKSLPSYLNGVMPPTQSFAPDPKYVSSKALQRQNSEGSASKVPCILPIIENGKKVSSTHYYLLPERPPYLDKYEKFFREAEETNGGAQIQPLPADCGISSATEKPDSKTKMDLGGHVKRKHLSYVVSP
modifications: full-length C-terminal Myc tag
binding to activated EGFR compared with unliganded receptor [4]: bind more tightly to activated EGFR than to the unliganded receptor | inhibition of EGFR-mediated signals [5]: inhibits EGFR-mediated signals in mouse skin
